≈ marks a conversion by molar mass, not a printed value.
Legend:
Assay type in all cases: functional
Helicobacter pylori [1] = experiment: Anti-bacterial activity against Helicobacter pylori NCTC 11637 measured after 72 hrs incubation by modified broth dilution method
Helicobacter pylori [2] = experiment: Anti-bacterial activity against Helicobacter pylori Clinical isolate 23 measured after 72 hrs incubation by modified broth dilution method
Helicobacter pylori [3] = experiment: Anti-bacterial activity against Helicobacter pylori Clinical isolate F4 measured after 72 hrs incubation by modified broth dilution method
Helicobacter pylori [4] = experiment: Bactericidal activity against Helicobacter pylori NCTC 11637 measured after 72 hrs of incubation under microaerophilic conditions by modified broth dilution method; conditions: read-out: MBC99.9
Summary of the method: (§1)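 H. pylori (NCTC 11637, F1, 23, F4). Wells with no visible growth in the MIC assay spotted (10 μL) onto Skirrow agar. Plates incubated 72 h at 37 °C, microaerophilic, 100% humidity. MBC = concentration killing 99.9% of the initial inoculum. Triplicate, on at least three different days.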

Helicobacter pylori [5] = experiment: Bactericidal against Helicobacter pylori measured after 72 hrs of incubation under microaerophilic conditions by modified broth dilution method; conditions: for MBC: Helicobacter pylori, read-out: MBC99.9
Summary of the method: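 Wells with no visible growth in the MIC assay spotted (10 μL) onto Skirrow agar. Plates incubated 72 h at 37 °C, microaerophilic, 100% humidity. Triplicate, on at least three different days.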

Helicobacter pylori [6] = experiment: Anti-bacterial activity against Helicobacter pylori Clinical isolate F1 measured after 72 hrs incubation by modified broth dilution method
Helicobacter pylori [7] = experiment: Bactericidal against Helicobacter pylori Clinical isolate F4 measured after 72 hrs of incubation under microaerophilic conditions by modified broth dilution method; conditions: read-out: MBC99.9; summary of the method: as §1
Helicobacter pylori [8] = experiment: Bactericidal activity against Helicobacter pylori Clinical isolate F1 measured after 72 hrs of incubation under microaerophilic conditions by modified broth dilution method; conditions: read-out: MBC99.9; summary of the method: as §1
Helicobacter pylori [9] = experiment: Anti-bacterial activity against Helicobacter pylori measured after 72 hrs incubation by modified broth dilution method
Helicobacter pylori [10] = experiment: Bactericidal activity against Helicobacter pylori Clinical isolate 23 measured after 72 hrs of incubation under microaerophilic conditions by modified broth dilution method; conditions: read-out: MBC99.9; summary of the method: as §1

| SMILES | MIC (Helicobacter pylori [1]) | MIC (Helicobacter pylori [2]) | MIC (Helicobacter pylori [3]) | MIC (Helicobacter pylori [6]) | MIC50 (Helicobacter pylori [9]) | MIC90 (Helicobacter pylori [9]) | MBC (Helicobacter pylori [4]) | MBC90 (Helicobacter pylori [5]) | MBC (Helicobacter pylori [7]) | MBC (Helicobacter pylori [8]) | MBC (Helicobacter pylori [10]) | MBC (Helicobacter pylori [5]) |
| --- | --- | --- | --- | --- | --- | --- | --- | --- | --- | --- | --- | --- |
| Cc1ccccc1/N=N/c1cc(C(C)C)c(O)c(/N=N/c2ccccc2C)c1C | > 128 µg/mL | 128 µg/mL (≈ 331 µM) | 128 µg/mL (≈ 331 µM) | 128 µg/mL (≈ 331 µM) | 128 µg/mL (≈ 331 µM) | > 128 µg/mL | > 128 µg/mL | >128 µg/mL | > 128 µg/mL | > 128 µg/mL | > 128 µg/mL |  |
| COc1cc(C=O)cc(/N=N/c2ccc(Cl)c(Cl)c2)c1O | 128 µg/mL (≈ 394 µM) | 64 µg/mL (≈ 197 µM) | 128 µg/mL (≈ 394 µM) | 64 µg/mL (≈ 197 µM) | 64 µg/mL (≈ 197 µM) | 128 µg/mL (≈ 394 µM) | 128 µg/mL (≈ 394 µM) | 128 µg/mL (≈ 394 µM) | 128 µg/mL (≈ 394 µM) | 64 µg/mL (≈ 197 µM) | 128 µg/mL (≈ 394 µM) |  |
| COc1cc(C)c(/N=N/c2ccc([N+](=O)[O-])cc2)cc1C(C)C | > 128 µg/mL | > 128 µg/mL | > 128 µg/mL | > 128 µg/mL | > 128 µg/mL | > 128 µg/mL | > 128 µg/mL | >128 µg/mL | > 128 µg/mL | > 128 µg/mL | > 128 µg/mL |  |
| Cc1cc(OC(=S)N(C)C)c(C(C)C)cc1/N=N/c1ccc([N+](=O)[O-])cc1 | > 128 µg/mL | > 128 µg/mL | > 128 µg/mL | > 128 µg/mL | > 128 µg/mL | > 128 µg/mL | > 128 µg/mL | >128 µg/mL | > 128 µg/mL | > 128 µg/mL | > 128 µg/mL |  |
| C=CCc1cc(/N=N/c2ccc3c(c2)OCO3)c(O)c(OC)c1 | 128 µg/mL (≈ 410 µM) | > 128 µg/mL | > 128 µg/mL | > 128 µg/mL | > 128 µg/mL | > 128 µg/mL | 128 µg/mL (≈ 410 µM) | >128 µg/mL | > 128 µg/mL | > 128 µg/mL | > 128 µg/mL |  |
| C=CCc1cc(/N=N/c2ccccc2C)c(O)c(OC)c1 | 128 µg/mL (≈ 453 µM) | 64 µg/mL (≈ 227 µM) | 64 µg/mL (≈ 227 µM) | 128 µg/mL (≈ 453 µM) | 64 µg/mL (≈ 227 µM) | 128 µg/mL (≈ 453 µM) | 128 µg/mL (≈ 453 µM) | 128 µg/mL (≈ 453 µM) | 64 µg/mL (≈ 227 µM) | 128 µg/mL (≈ 453 µM) | 64 µg/mL (≈ 227 µM) |  |
| COc1ccc(/N=N/c2cc(C)c(O)c(/N=N/c3ccc(OC)cc3)c2C(C)C)cc1 | > 128 µg/mL | > 128 µg/mL | > 128 µg/mL | > 128 µg/mL | > 128 µg/mL | > 128 µg/mL | > 128 µg/mL | >128 µg/mL | > 128 µg/mL | > 128 µg/mL | > 128 µg/mL |  |
| C=CCc1cc(/N=N/c2cccc([N+](=O)[O-])c2)c(O)c(OC)c1 | 128 µg/mL (≈ 409 µM) | 128 µg/mL (≈ 409 µM) | 128 µg/mL (≈ 409 µM) | 128 µg/mL (≈ 409 µM) | 128 µg/mL (≈ 409 µM) | > 128 µg/mL | 128 µg/mL (≈ 409 µM) | >128 µg/mL | 128 µg/mL (≈ 409 µM) | > 128 µg/mL | 128 µg/mL (≈ 409 µM) |  |
| Cc1cc(OC(=O)N(C)C)c(C(C)C)cc1/N=N/c1ccc([N+](=O)[O-])cc1 | > 128 µg/mL | > 128 µg/mL | 128 µg/mL (≈ 346 µM) | 128 µg/mL (≈ 346 µM) | > 128 µg/mL | > 128 µg/mL | 128 µg/mL (≈ 346 µM) | 128 µg/mL (≈ 346 µM) | 128 µg/mL (≈ 346 µM) | 128 µg/mL (≈ 346 µM) | 128 µg/mL (≈ 346 µM) |  |
| Cc1cc(/N=N/c2ccccc2Cl)c(C(C)C)c(/N=N/c2ccccc2Cl)c1O | 128 µg/mL (≈ 300 µM) | 128 µg/mL (≈ 300 µM) | 128 µg/mL (≈ 300 µM) | 64 µg/mL (≈ 150 µM) | 128 µg/mL (≈ 300 µM) | 128 µg/mL (≈ 300 µM) | 128 µg/mL (≈ 300 µM) | >128 µg/mL | > 128 µg/mL | > 128 µg/mL | > 128 µg/mL |  |
| C=CCc1cccc(OC)c1O | > 128 µg/mL | > 128 µg/mL | > 128 µg/mL | > 128 µg/mL | > 128 µg/mL | > 128 µg/mL | > 128 µg/mL |  | > 128 µg/mL | > 128 µg/mL | > 128 µg/mL | > 128 µg/mL |
| C=CCc1cc(/N=N/c2ccc(Cl)cc2Cl)c(O)c(OC)c1 | 128 µg/mL (≈ 380 µM) | > 128 µg/mL | > 128 µg/mL | > 128 µg/mL | > 128 µg/mL | > 128 µg/mL | 128 µg/mL (≈ 380 µM) | >128 µg/mL | > 128 µg/mL | > 128 µg/mL | > 128 µg/mL |  |
| COc1ccc(/N=N/c2cc(C(C)C)c(OC(=O)N(C)C)cc2C)cc1 | 128 µg/mL (≈ 360 µM) | 64 µg/mL (≈ 180 µM) | 64 µg/mL (≈ 180 µM) | 128 µg/mL (≈ 360 µM) | > 128 µg/mL | 128 µg/mL (≈ 360 µM) | 64 µg/mL (≈ 180 µM) | 128 µg/mL (≈ 360 µM) | 64 µg/mL (≈ 180 µM) | > 128 µg/mL | 128 µg/mL (≈ 360 µM) |  |

Stronger by MIC (Helicobacter pylori [1]), values ahead:

| MIC (Helicobacter pylori [1]) | MIC (Helicobacter pylori [2]) | MIC (Helicobacter pylori [3]) | MIC (Helicobacter pylori [6]) | MIC50 (Helicobacter pylori [9]) | MIC90 (Helicobacter pylori [9]) | SMILES | MBC (Helicobacter pylori [4]) | MBC90 (Helicobacter pylori [5]) | MBC (Helicobacter pylori [7]) | MBC (Helicobacter pylori [8]) | MBC (Helicobacter pylori [10]) | MBC (Helicobacter pylori [5]) |
| --- | --- | --- | --- | --- | --- | --- | --- | --- | --- | --- | --- | --- |
| 4 µg/mL (≈ 14.1 µM) | 4 µg/mL (≈ 14.1 µM) | 2 µg/mL (≈ 7.03 µM) | 4 µg/mL (≈ 14.1 µM) | 4 µg/mL (≈ 14.1 µM) | 4 µg/mL (≈ 14.1 µM) | COc1ccc(/N=N/c2cc(C(C)C)c(O)cc2C)cc1 | 4 µg/mL (≈ 14.1 µM) | 4 µg/mL (≈ 14.1 µM) | 2 µg/mL (≈ 7.03 µM) | 4 µg/mL (≈ 14.1 µM) | 4 µg/mL (≈ 14.1 µM) |  |
| 32 µg/mL (≈ 195 µM) | 32 µg/mL (≈ 195 µM) | 32 µg/mL (≈ 195 µM) | 32 µg/mL (≈ 195 µM) | 32 µg/mL (≈ 195 µM) | 32 µg/mL (≈ 195 µM) | C/C=C/c1ccc(O)c(OC)c1 | 32 µg/mL (≈ 195 µM) |  | 32 µg/mL (≈ 195 µM) | 32 µg/mL (≈ 195 µM) | 32 µg/mL (≈ 195 µM) | 32 µg/mL (≈ 195 µM) |
| 64 µg/mL (≈ 204 µM) | 128 µg/mL (≈ 409 µM) | 64 µg/mL (≈ 204 µM) | 64 µg/mL (≈ 204 µM) | 64 µg/mL (≈ 204 µM) | 128 µg/mL (≈ 409 µM) | C=CCc1cc(/N=N/c2ccc([N+](=O)[O-])cc2)c(O)c(OC)c1 | 64 µg/mL (≈ 204 µM) | 128 µg/mL (≈ 409 µM) | 128 µg/mL (≈ 409 µM) | 64 µg/mL (≈ 204 µM) | 128 µg/mL (≈ 409 µM) |  |
| 8 µg/mL (≈ 28.4 µM) | 8 µg/mL (≈ 28.4 µM) | 8 µg/mL (≈ 28.4 µM) | 4 µg/mL (≈ 14.2 µM) | 8 µg/mL (≈ 28.4 µM) | 8 µg/mL (≈ 28.4 µM) | COc1cc(C=O)cc(/N=N/c2ccc(C#N)cc2)c1O | 16 µg/mL (≈ 56.9 µM) | 16 µg/mL (≈ 56.9 µM) | 8 µg/mL (≈ 28.4 µM) | 4 µg/mL (≈ 14.2 µM) | 8 µg/mL (≈ 28.4 µM) |  |
| 8 µg/mL (≈ 52.6 µM) | 16 µg/mL (≈ 105 µM) | 8 µg/mL (≈ 52.6 µM) | 4 µg/mL (≈ 26.3 µM) | 8 µg/mL (≈ 52.6 µM) | 16 µg/mL (≈ 105 µM) | COc1cccc(C=O)c1O | 16 µg/mL (≈ 105 µM) |  | 8 µg/mL (≈ 52.6 µM) | 4 µg/mL (≈ 26.3 µM) | 16 µg/mL (≈ 105 µM) | 16 µg/mL (≈ 105 µM) |
| 8 µg/mL (≈ 26.6 µM) | 8 µg/mL (≈ 26.6 µM) | 8 µg/mL (≈ 26.6 µM) | 16 µg/mL (≈ 53.1 µM) | 8 µg/mL (≈ 26.6 µM) | 16 µg/mL (≈ 53.1 µM) | COc1cc(C=O)cc(/N=N/c2cccc([N+](=O)[O-])c2)c1O | 8 µg/mL (≈ 26.6 µM) | 16 µg/mL (≈ 53.1 µM) | 16 µg/mL (≈ 53.1 µM) | 16 µg/mL (≈ 53.1 µM) | 8 µg/mL (≈ 26.6 µM) |  |
| 64 µg/mL (≈ 426 µM) | 64 µg/mL (≈ 426 µM) | 64 µg/mL (≈ 426 µM) | 64 µg/mL (≈ 426 µM) | 64 µg/mL (≈ 426 µM) | 64 µg/mL (≈ 426 µM) | Cc1ccc(C(C)C)cc1O [CARVACROL] | 64 µg/mL (≈ 426 µM) |  | 64 µg/mL (≈ 426 µM) | 64 µg/mL (≈ 426 µM) | 64 µg/mL (≈ 426 µM) | 64 µg/mL (≈ 426 µM) |
| 4 µg/mL (≈ 14.8 µM) | 8 µg/mL (≈ 29.6 µM) | 8 µg/mL (≈ 29.6 µM) | 2 µg/mL (≈ 7.4 µM) | 4 µg/mL (≈ 14.8 µM) | 8 µg/mL (≈ 29.6 µM) | COc1cc(C=O)cc(/N=N/c2ccc(C)cc2)c1O | 4 µg/mL (≈ 14.8 µM) | 8 µg/mL (≈ 29.6 µM) | 8 µg/mL (≈ 29.6 µM) | 2 µg/mL (≈ 7.4 µM) | 8 µg/mL (≈ 29.6 µM) |  |
